High-throughput results from PubChem BioAssay.
An excerpt weighted towards active compounds, which were near 4.8% of everything screened.
PAFAH1B3 inh: PAFAH1B3 enzyme inhibitors, primary screen, biochemical, fluorescence polarization, human. inhibition, % at 3.39 µM. recombinant PAFAH1B3, FP-rhodamine probe. 340,000 compounds, 0.28% hits. Platelet-activating factor acetylhydrolase IB subunit alpha1 (Homo sapiens), Q15102;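 active = inhibition above the screen-wide average of all tested compounds plus 3 SD, cut at about 25% in these data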;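 note: 0% = enzyme with DMSO only and 100% = wells lacking PAFAH1B3 protein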
Target sequence (Q15102 whole entry, looked up): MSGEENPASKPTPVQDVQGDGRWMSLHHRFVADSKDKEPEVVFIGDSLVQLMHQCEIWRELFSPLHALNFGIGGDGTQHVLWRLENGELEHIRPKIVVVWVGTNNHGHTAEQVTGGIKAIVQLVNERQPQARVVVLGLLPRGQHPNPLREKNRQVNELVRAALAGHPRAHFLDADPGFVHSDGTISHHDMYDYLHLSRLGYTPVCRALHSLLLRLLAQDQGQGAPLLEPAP
pPAFAH FP inh: pPAFAH enzyme inhibitors, primary screen, biochemical, fluorescence polarization, human | Platelet-activating factor acetylhydrolase (Homo sapiens), Q13093 | recombinant pPAFAH, FP-rhodamine probe fluorescence polarization | inhibition, % at 3.39 µM | 330,000 compounds, 1.5% hits | AID 463082, 2010;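 active = inhibition above the mean inhibition across the screen plus 3 SD, cut at about 25% in these data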;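 note: inhibitors block binding of the rhodamine activity-based probe so polarization drops; 0% = enzyme with DMSO and 100% = wells lacking pPAFAH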
PAFAH1B2 inh: PAFAH1B2 enzyme inhibitors, primary screen, biochemical, fluorescence polarization, human | Platelet-activating factor acetylhydrolase IB subunit alpha2 (Homo sapiens), P68402 | recombinant PAFAH1B2, FP-rhodamine activity probe | inhibition, % at 3.39 µM | 340,000 compounds, 1.2% hits | AID 492953, 2010;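 active = inhibition above the mean of all tested compounds plus 3 SD, cut at about 24% in these data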;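 note: 0% = enzyme with DMSO and 100% = wells lacking PAFAH1B2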
Target sequence (P68402 whole entry, looked up): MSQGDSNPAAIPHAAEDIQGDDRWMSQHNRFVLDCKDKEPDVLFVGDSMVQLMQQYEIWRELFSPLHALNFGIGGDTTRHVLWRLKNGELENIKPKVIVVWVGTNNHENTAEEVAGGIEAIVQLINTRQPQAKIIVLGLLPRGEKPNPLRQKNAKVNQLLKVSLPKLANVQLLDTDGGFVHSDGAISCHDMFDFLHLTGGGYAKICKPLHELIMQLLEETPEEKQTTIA
PAFAH2 FP inh: PAFAH2 enzyme inhibitors, primary screen, biochemical, fluorescence polarization, human; recombinant PAFAH2, FP-rhodamine activity probe; Platelet-activating factor acetylhydrolase 2, cytoplasmic (Homo sapiens), Q99487; inhibition, % at 3.39 µM; 340,000 compounds, 0.99% hits; AID 492956, 2010;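 active = inhibition above the mean over all tested compounds plus 3 SD, cut at about 30% in these data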;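 note: inhibitors block probe labeling of enzyme so polarization drops; 0% = enzyme with DMSO and 100% = wells lacking PAFAH2 protein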
UCH37 DUB inh: inhibitors of human UCH37 deubiquitinase, primary screen, biochemical, Ub-AMC cleavage, fluorescence. 330,000 compounds, 0.33% hits. AID 588478, 2011. purified proteasome/UCH37. inhibition, % (concentration not given with the values). Ubiquitin carboxyl-terminal hydrolase isozyme L5 (Homo sapiens), Q9Y5K5;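 active = mean inhibition over replicate wells above about 20%, limit read from the data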;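 note: 0% = compound-free wells with enzyme and 100% = wells lacking proteasome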
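Assay system: Proteasome-bound UCH37. Buffer or medium: pH 7.4 Tris-HCl (50 mM) with ovalbumin, ATP-MgCl2, DTT. Incubation: 30 min preincubation with enzyme, 25 min cleavage at room temperature. Measured by: fluorescence, ex 355 nm, em 460 nm. Read-out basis: percent inhibition. Control set: wells without proteasome as full block, compound-free enzyme plus substrate as uninhibited.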
GRIN3A LBD mod: binders of NR3A ligand-binding domain, primary screen, biophysical, differential scanning fluorimetry, uHTS; AID 1259313, 2017; NR3A LBD differential scanning fluorimetry, Tm shift; 0% = protein alone, 100% = glycine-bound protein; 340,000 compounds, 2.5% hits; Glutamate receptor ionotropic, NMDA 3A (GRIN3A) ligand-binding domain; Tm shift relative to glycine control, % at 25 µM;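 active = melting temperature shift of at least 10% of the positive control shift, at one fixed dose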
PAFAH2 FP conf: PAFAH2 enzyme inhibitors, confirmation, biochemical, fluorescence polarization, human | AID 493030, 2011 | shares compounds with PAFAH2 FP inh | recombinant PAFAH2, FP-rhodamine activity probe | inhibition, % at 3.39 µM | 2,300 compounds, 65% hits;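 active = mean inhibition over three repeats above a set limit taken from the earlier primary screen, cut at about 30% in these data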;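 note: inhibitor blocks binding of rhodamine activity probe so polarization falls; 0% = enzyme with DMSO and 100% = wells lacking PAFAH2 protein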
An asterisk follows results filed as active; · = not tested or not shown.

SMILES | PAFAH1B3 inh | pPAFAH FP inh | PAFAH1B2 inh | PAFAH2 FP inh | UCH37 DUB inh | GRIN3A LBD mod | PAFAH2 FP conf
COc1ccc(C/C(N)=N/OC(=O)c2ccc(Cl)cc2)cc1 | 4.9 | 5.2 | 4.6 | 50.8* | 1.2 | 2.5 | 39.0*
CN(C)c1ccc(C=NN=C2SC(CC(=O)O)C(=O)N2c2ccc(O)cc2)cc1 (centres undefined) | · | · | · | · | -243.0 | · | ·
O=C(O)c1ccc(C=Nn2cc(-c3ccccc3)[nH]c2=S)cc1 | · | · | · | · | 9.3 | · | ·
COc1ccc(N2Cc3ccccc3C2=NC(=O)Nc2ccccc2)cc1 | · | · | · | · | -37.2 | · | ·
CN(C)S(=O)(=O)c1cc(NC(=O)COC(=O)c2ccc3c(c2)OCO3)ccc1Cl | 8.4 | -1.5 | 4.0 | 56.6* | 4.8 | -13.8 | 77.8*
CCOc1cc(C=Nn2c(C)nnc2C)ccc1O | · | · | · | · | 3.1 | · | ·
CC(C)=CC(=O)OCC(=O)Nc1ccc(F)cc1Cl | 8.0 | 7.1 | 0.1 | 47.2* | 3.9 | -0.7 | 41.1*
CCCCCC(=O)ON=C(C)c1ccn(S(=O)(=O)c2ccccc2)c1 | · | · | · | · | 6.5 | · | ·
Cc1sc2nc(-c3ccc(Br)cc3)oc(=O)c2c1C | 8.7 | -2.3 | 7.1 | 49.1* | -13.2 | 2.9 | 35.6*
O=C1CCCN1C(=O)COc1cc(F)ccc1[N+](=O)[O-] | 0.1 | -0.9 | -3.3 | 3.7 | 6.7 | 1.1 | ·
CNC(=O)C(=O)NN=Cc1ccccn1 | · | · | · | · | 0.2 | · | ·
Cc1cc(=O)[nH]c2c1c(-c1ccccc1)nn2C | -4.8 | -2.3 | 0.3 | -2.5 | 1.7 | 3.4 | ·
ON=C1CCC(=NO)c2nn(-c3ccc(Cl)cc3Cl)nc21 | · | · | · | · | 0.1 | · | ·
CC1CCCC(=NNc2nc3ccccc3s2)C1 (centres undefined) | · | · | · | · | -1.6 | · | ·
Cc1ccc(NC(=O)COC(=O)c2ccccc2Cl)cc1S(=O)(=O)N(C)C | 1.2 | 2.2 | -1.2 | 57.5* | 2.3 | -5.5 | 39.2*
CCc1c(C(=O)NN=Cc2cccs2)nnn1-c1nonc1N | · | · | · | · | 2.6 | · | ·
O=C(OCC1COc2ccccc2O1)c1ccccc1F (centres undefined) | 3.5 | 11.8 | -1.0 | 38.6* | -1.3 | 5.4 | 23.8
CCOc1ncccc1C(=O)OCC(=O)Nc1ccc2c(c1)OCO2 | -0.8 | 21.7 | 3.8 | 31.7* | -1.1 | -1.8 | 35.9*
O=S(=O)(Oc1ccccc1C=Nn1cnnc1)c1ccccc1 | · | · | · | · | -0.3 | · | ·
O=C(Cn1[nH]c(=O)c2ccccc2c1=O)NCCN1C(=O)S/C(=C\c2ccccc2)C1=O | 3.8 | 9.2 | 2.1 | 31.5* | -10.9 | -0.8 | 4.3
O=C(NN=Cc1ccc(OC(F)F)cc1)c1ccc(Br)cc1 | · | · | · | · | 0.6 | · | ·
CCOc1ccc(C(=O)OCC(=O)Nc2ccc3c(c2)OCCO3)cc1OC | -2.8 | 0.4 | 8.3 | 74.0* | -0.3 | 0.1 | 82.7*
Cc1ccc(-c2cc(-c3ccccc3)no2)c(O)c1 | 8.5 | -3.2 | 6.7 | -7.9 | 3.0 | 5.4 | ·
CN(C)S(=O)(=O)c1cccc(NC(=O)COC(=O)/C=C/c2ccc(Br)o2)c1 | -3.1 | 1.7 | 0.2 | 40.5* | 5.7 | -3.0 | 34.9*
COc1ccc(NC(=O)COC(=O)c2ccc(-n3cnnn3)cc2)cc1Cl | 0.9 | -0.6 | -3.7 | 35.3* | 2.6 | -2.0 | 27.3
CC(C)NC(=O)COC(=O)/C=C/c1ccc(F)cc1 | 4.7 | 0.5 | -2.8 | 36.0* | 2.5 | -10.6 | 22.2
CCOc1cc(C=NNC(=O)Cc2ccc(C(F)(F)F)cc2[N+](=O)[O-])c(Br)cc1OC | · | · | · | · | 4.1 | · | ·
